Calls of active or inactive are those of the source. The rule behind the calls is not given here.
What was measured:
Rattus norvegicus [1] = test: Time from onset of action until significant (i.e., >= 30%) inhibition of pressor response no longer observed (3 mg/kg peroral route); type: functional
Method in brief: (§1)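 Same conscious-rat AII challenge protocol: AII 0.1 μg/kg iv boluses repeated after iv or po dosing, ΔMAP recorded. Duration is the time from onset until inhibition falls below 30% and stays below 30% for two further AII challenges. Averaged over at least two rats.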

Rattus norvegicus [2] = test: Time from onset of action until significant (i.e., >= 30%) inhibition of pressor response no longer observed (3 mg/kg intravenous route).; type: functional; method in brief: as §1
Rattus norvegicus [3] = test: Peak inhibition of A II pressor response in conscious normotensive rats after intravenous administration of 3 mg/kg of drug (2 animals treated); type: functional
Method in brief: (§2)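 Male Sprague-Dawley rats (300–400 g) catheterized under methohexital, recovered overnight, conscious. Compound given iv (saline or NaHCO3/saline/water vehicle) or po, with food withheld for oral dosing. AII 0.1 μg/kg iv bolus given at -45, -30 and -15 min, then at 5–60 min and every 30 min afterwards. Peak percent inhibition of the AII ΔMAP response, averaged over at least two rats.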

Rattus norvegicus [4] = test: Peak inhibition of A II pressor response in conscious normotensive rats after peroral administration of 3 mg/kg of drug (3 animals treated); type: functional; conditions: route oral; method in brief: as §2
[5] = biological target: T1, Type-1 angiotensin II receptor (Oryctolagus cuniculus, UniProt P34976); test: Displacement of [125I]-Sar1-Ile8-A II at the rabbit aorta angiotensin II receptor, type 1; type: tissue-based
T1 sequence (P34976 whole entry): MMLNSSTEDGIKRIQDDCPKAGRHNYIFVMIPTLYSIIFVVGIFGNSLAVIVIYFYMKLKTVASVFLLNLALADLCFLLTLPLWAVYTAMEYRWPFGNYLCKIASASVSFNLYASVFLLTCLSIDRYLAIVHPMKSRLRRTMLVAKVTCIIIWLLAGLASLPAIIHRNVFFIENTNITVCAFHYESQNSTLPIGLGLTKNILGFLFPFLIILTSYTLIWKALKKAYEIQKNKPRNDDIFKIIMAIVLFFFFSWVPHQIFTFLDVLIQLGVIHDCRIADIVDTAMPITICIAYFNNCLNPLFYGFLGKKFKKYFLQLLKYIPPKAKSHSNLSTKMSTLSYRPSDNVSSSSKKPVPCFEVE
Method in brief: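 Rabbit aorta membranes in 50 mM Tris-HCl pH 7.4, 5 mM MgCl2, 0.2 mg/mL bacitracin; 0.2% BSA only in original version. Nonspecific binding with 1 μM unlabeled Sar1Ile8-AII. Filtration, gamma counting. Duplicate tubes, five concentrations; IC50 from nonlinear regression of displacement curves, sometimes averaged over separate assays.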

Rattus norvegicus [6] = test: Peak inhibition of A II pressor response in conscious normotensive rats after intravenous administration of 1 mg/Kg of drug (2 animals treated); type: functional; method in brief: as §2
Rattus norvegicus [7] = test: Time from onset of action until significant (i.e., >= 30%) inhibition of pressor response no longer observed (1 mg/Kg intravenous route).; type: functional; method in brief: as §1
Rattus norvegicus [8] = test: Time from onset of action until significant (i.e., >= 30%) inhibition of pressor response no longer observed (30 mg/kg peroral route).; type: functional; method in brief: as §1
Rattus norvegicus [9] = test: Peak inhibition of A II pressor response in conscious normotensive rats after peroral administration of 30 mg/kg of drug; type: functional; conditions: route oral; method in brief: as §2
Rattus norvegicus [10] = test: Peak inhibition of A II pressor response in conscious normotensive rats after peroral administration of 1 mg/kg of drug (2 animals treated); type: functional; conditions: route oral; method in brief: as §2
Rattus norvegicus [11] = test: Time from onset of action until significant (i.e., >= 30%) inhibition of pressor response no longer observed (0.3 mg/kg intravenous route); type: functional; method in brief: as §1
Rattus norvegicus [12] = test: Time from onset of action until significant (i.e., >= 30%) inhibition of pressor response no longer observed (0.3 mg/kg peroral route).; type: functional; method in brief: as §1
Rattus norvegicus [13] = test: Time from onset of action until significant (i.e., >= 30%) inhibition of pressor response no longer observed (1 mg/kg peroral route); type: functional; method in brief: as §1
Rattus norvegicus [14] = test: Peak inhibition of A II pressor response in conscious normotensive rats after intravenous administration of 0.3 mg/kg of drug (2 animals treated); type: functional; method in brief: as §2
Rattus norvegicus [15] = test: Peak inhibition of A II pressor response in conscious normotensive rats after peroral administration of 0.3 mg/kg of drug (2 animals treated); type: functional; conditions: route oral; method in brief: as §2
Rattus norvegicus [16] = test: Peak inhibition of A II pressor response in conscious normotensive rats after intravenous administration of 0.3 mg/kg of drug (4 animals treated); type: functional; method in brief: as §2
Rattus norvegicus [17] = test: Peak inhibition of A II pressor response in conscious normotensive rats after peroral administration of 3 mg/kg of drug (4 animals treated); type: functional; conditions: route oral; method in brief: as §2
Rattus norvegicus [18] = organism: Rattus norvegicus; test: In vitro antagonistic activity by displacement of [125I]-Sar1-Ile8-A II at the rat adrenal cortical […] AT1 receptor; type: functional
Rattus norvegicus [19] = test: Peak inhibition of A II pressor response in conscious normotensive rats after intravenous administration of 1 mg/kg of drug (2 animals treated); type: functional; method in brief: as §2
Rattus norvegicus [20] = test: Peak inhibition of A II pressor response in conscious normotensive rats after peroral administration of 0.3 mg/kg of drug (2 animals treated); Not active; type: functional, organism-based; design: dose 0.3 mg/kg; method in brief: as §2
Rattus norvegicus [21] = test: Time from onset of action until significant (i.e., >= 30%) inhibition of pressor response no longer observed (1 mg/kg intravenous route); type: functional; method in brief: as §1
Rattus norvegicus [22] = test: Time from onset of action until significant (i.e., >= 30%) inhibition of pressor response no longer observed (0.3 mg/kg peroral route)); Not active; type: functional, organism-based; method in brief: as §1
Rattus norvegicus [23] = test: Time from onset of action until significant (i.e., >= 30%) inhibition of pressor response no longer observed (10 mg/kg intravenous route).; type: functional; method in brief: as §1
Rattus norvegicus [24] = test: Peak inhibition of A II pressor response in conscious normotensive rats after intravenous administration of 10 mg/kg of drug (3 animals treated); type: functional; method in brief: as §2
Rattus norvegicus [25] = test: Time from onset of action until significant (i.e., >= 30%) inhibition of pressor response no longer observed (3 mg/kg intravenous route); type: functional; method in brief: as §1
Rattus norvegicus [26] = test: Peak inhibition of A II pressor response in conscious normotensive rats after intravenous administration of 3 mg/kg of drug (4 animals treated); type: functional; method in brief: as §2
Rattus norvegicus [27] = test: Time from onset of action until significant (i.e., >= 30%) inhibition of pressor response no longer observed (0.3 mg/kg peroral route); Not active; type: functional, organism-based; method in brief: as §1
Rattus norvegicus [28] = test: Peak inhibition of A II pressor response in conscious normotensive rats after peroral administration of 3 mg/kg of drug (results shown for 3 out of 4 animals); type: functional; conditions: route oral; method in brief: as §2

In the case of `CCCCc1nnc(SCc2ccc(Cl)cc2)n1Cc1ccc(-c2ccccc2-c2nn[nH]n2)cc1`, the Duration (Rattus norvegicus [1]) is reported as 1.5 h, the Duration (Rattus norvegicus [2]) is reported as 1 h and the inhibition in vivo at 3 mg/kg (Rattus norvegicus [3]) is reported as 62%. The inhibition in vivo at 3 mg/kg (Rattus norvegicus [4]) was 50%.

For `CCCCc1nnc([S+]([O-])Cc2ccc(Cl)cc2)n1Cc1ccc(-c2ccccc2-c2nn[nH]n2)cc1` (stereo not drawn), the IC50 [5] was 11 nM, the Inhibition (Rattus norvegicus [6]) was 42% and the Duration (Rattus norvegicus [7]) was 0.1 h.

`CCCCc1nnc(SCc2ccccc2)n1Cc1ccc(NC(=O)c2ccccc2C(=O)O)cc1` gave an IC50 [5] of 15 nM, a Duration (Rattus norvegicus [8]) of 0.4 h and an inhibition in vivo at 30 mg/kg (Rattus norvegicus [9]) of 33%.

`CCCCc1nc(Cl)c(C(=O)O)n1Cc1ccc(-c2ccccc2-c2nn[nH]n2)cc1` [CARBOXYLIC ACID METABOLITE] gave an inhibition in vivo at 1 mg/kg (Rattus norvegicus [10]) of 72%, a Duration (Rattus norvegicus [11]) of over 29 h and a Duration (Rattus norvegicus [12]) of 2.8 h. The Duration (Rattus norvegicus [13]) was over 7 h, the inhibition in vivo at 0.3 mg/kg (Rattus norvegicus [14]) was 100% and the inhibition in vivo at 0.3 mg/kg (Rattus norvegicus [15]) was 63%.

In the case of `CCCCc1nc(Cl)c(CO)n1Cc1ccc(-c2ccccc2-c2nnn[nH]2)cc1` [LOSARTAN], the Duration (Rattus norvegicus [1]) is reported as over 4.5 h, the inhibition in vivo at 0.3 mg/kg (Rattus norvegicus [16]) is reported as 52% and the inhibition in vivo at 3 mg/kg (Rattus norvegicus [17]) is reported as 94%. The Duration (Rattus norvegicus [11]) was 5.5 h, the Duration (Rattus norvegicus [12]) was over 3.5 h and the IC50 (Rattus norvegicus [18]) was 19 nM. It also gave an inhibition in vivo at 0.3 mg/kg (Rattus norvegicus [15]) of 36%.

In the case of `CCCCc1nnc(SCc2ccccc2C(=O)O)n1Cc1ccc(NC(=O)c2ccccc2C(=O)O)cc1`, the IC50 [5] is reported as 3.3 nM, the inhibition in vivo at 1 mg/kg (Rattus norvegicus [19]) is reported as 100% and the inhibition in vivo at 0.3 mg/kg (Rattus norvegicus [16]) is reported as 74%. For the same molecule, the Duration (Rattus norvegicus [11]) was 0.9 h, the inhibition (Rattus norvegicus [20]) was “inactive” and the Duration (Rattus norvegicus [21]) was 1.4 h. The Duration (Rattus norvegicus [22]) was “inactive”.

`CCCCc1nnc(SCC(=O)OC)n1Cc1ccc(-c2ccccc2C(=O)O)cc1` gave an IC50 [5] of 540 nM, a Duration (Rattus norvegicus [23]) of 0.9 h and an inhibition in vivo at 10 mg/kg (Rattus norvegicus [24]) of 93%.

With `CCCCc1nnc(SCc2ccc([N+](=O)[O-])cc2)n1Cc1ccc(-c2ccccc2-c2nn[nH]n2)cc1` the IC50 [5] was 6.6 nM, the Duration (Rattus norvegicus [25]) was 1.4 h and the inhibition in vivo at 3 mg/kg (Rattus norvegicus [26]) was 65%.

For `CCCCc1nnc(SCc2ccccc2C(=O)O)n1Cc1ccc(-c2ccccc2-c2nn[nH]n2)cc1`, the IC50 [5] was 1.5 nM, the Duration (Rattus norvegicus [1]) was over 6 h and the Duration (Rattus norvegicus [11]) was 5.5 h. The inhibition in vivo at 0.3 mg/kg (Rattus norvegicus [14]) was 100%, the Duration (Rattus norvegicus [27]) was “inactive” and the inhibition in vivo at 3 mg/kg (Rattus norvegicus [28]) was 54%. It also gave an inhibition in vivo at 0.3 mg/kg (Rattus norvegicus [15]) of 0%.

From ChEMBL document CHEMBL1127039, “Nonpeptide angiotensin II antagonists derived from 4H-1,2,4-triazoles and 3H-imidazo[1,2-b][1,2,4]triazoles” (J Med Chem, 1993)
